Laboratory results reported in ChEMBL document CHEMBL4257499, “Triazole-diindolylmethane conjugates as new antitubercular agents: synthesis, bioevaluation, and molecular docking” (Medchemcomm, 2018).
Values after ≈ are worked out from the molar mass of the structure shown. Active and inactive are the calls of the source. No cut-off for these calls is given here.

Key:
[1] = test system: Mycobacterium tuberculosis; experiment: Antimycobacterial activity against active stage of Mycobacterium tuberculosis H37Ra ATCC 25177 at 3 to 30 ug/ml by XRMA relative to control; assay type: functional
How it was run: (§1)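 Mtb H37Ra, from a -80 °C stock subcultured once in liquid medium, grown in M. pheli minimal medium (KH2PO4, trisodium citrate, MgSO4, asparagine, glycerol; pH 6.6) in 96-well plates. Primary screen at 30, 10 and 3 µg/mL. XTT reduction menadione read-out at 470 nm against cell-free blank. % inhibition = (control − compound)/(control − blank) × 100, with DMSO-vehicle wells as 100% growth. Duplicates.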

[2] = test system: Mycobacterium tuberculosis; experiment: Antimycobacterial activity against dormant stage of Mycobacterium tuberculosis H37Ra ATCC 25177 at 3 to 30 ug/ml by XRMA relative to control; assay type: functional; how it was run: as §1
Bacillus subtilis = experiment: Antibacterial activity against Bacillus subtilis NCIM 2079 at 3 ug/ml after 8 hrs relative to control; assay type: functional
How it was run: (§2)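 Cultures grown to OD600 of 1, then set at 0.1 OD600 and exposed to compound at 3 µg/mL for 8 h at 37 °C. Ampicillin was the positive control. Activity is reported as % inhibition.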

Staphylococcus aureus = experiment: Antibacterial activity against Staphylococcus aureus NCIM 2010 at 3 ug/ml after 8 hrs relative to control; assay type: functional; how it was run: as §2
[3] = test system: Mycobacterium tuberculosis; experiment: Antimycobacterial activity against active stage of Mycobacterium tuberculosis H37Ra ATCC 25177 by XRMA; assay type: functional, organism-based
How it was run: (§3)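 Mtb H37Ra in M. pheli medium (pH 6.6) in 96-well plates. XTT reduction menadione read-out at 470 nm, with DMSO vehicle as 100% growth. MIC derived from the dose-response curve. Duplicates, average ± standard deviation.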

[4] = test system: Mycobacterium tuberculosis; experiment: Antimycobacterial activity against dormant stage of Mycobacterium tuberculosis H37Ra ATCC 25177 by XRMA; assay type: functional, organism-based; how it was run: as §3

SMILES | Activity [1] | Activity [2] | Activity (Bacillus subtilis) [%] | Activity (Staphylococcus aureus) [%] | IC50 [3] [µg/mL] | IC90 [3] [µg/mL] | IC50 [4] [µg/mL] | IC90 [4] [µg/mL]
Clc1ccc(-n2cc(C(c3c[nH]c4ccccc34)c3c[nH]c4ccccc34)nn2)cc1 | Active | Active |  |  |  |  |  | 
Clc1ccc(-n2cc(C(c3c[nH]c4ccc(Br)cc34)c3c[nH]c4ccc(Br)cc34)nn2)cc1 | >88.22% | >88.22% | >70 |  |  |  |  | 
Clc1cccc(-n2cc(C(c3c[nH]c4ccc(Br)cc34)c3c[nH]c4ccc(Br)cc34)nn2)c1 | >87.18% | >87.18% |  | 71.77 | 0.22 (≈ 0.378 µM) | 13.5 (≈ 23.2 µM) | 0.12 (≈ 0.206 µM) | 9.84 (≈ 16.9 µM)
Cc1ccc(-n2cc(C(c3c[nH]c4ccccc34)c3c[nH]c4ccccc34)nn2)cc1 | Active | Active |  |  |  |  |  | 
Clc1cccc(-n2cc(C(c3c[nH]c4ccccc34)c3c[nH]c4ccccc34)nn2)c1 | >87.18% | >87.18% |  |  | 2.04 (≈ 4.81 µM) | > 30 | 0.37 (≈ 0.873 µM) | > 30
CC(=O)Nc1ccc(-n2cc(C(c3c[nH]c4ccc(Br)cc34)c3c[nH]c4ccc(Br)cc34)nn2)cc1 | >87.18% | >87.18% | >70 |  | 1.52 (≈ 2.52 µM) | 6.16 (≈ 10.2 µM) | 1 (≈ 1.65 µM) | 3 (≈ 4.96 µM)
COc1ccc(-n2cc(C(c3c[nH]c4ccccc34)c3c[nH]c4ccccc34)nn2)cc1 | Active | Active |  |  |  |  |  | 
CC(=O)Nc1ccc(-n2cc(C(c3c[nH]c4ccccc34)c3c[nH]c4ccccc34)nn2)cc1 | Active | Active |  |  |  |  |  | 
O=[N+]([O-])c1ccc(-n2cc(C(c3c[nH]c4ccccc34)c3c[nH]c4ccccc34)nn2)cc1 | Active | Active |  |  |  |  |  | 
COc1ccc(-n2cc(C(c3c[nH]c4ccc(Br)cc34)c3c[nH]c4ccc(Br)cc34)nn2)cc1 | >88.22% | >88.22% |  |  |  |  |  | 
O=[N+]([O-])c1ccccc1-n1cc(C(c2c[nH]c3ccc(Br)cc23)c2c[nH]c3ccc(Br)cc23)nn1 | >87.18% | >87.18% |  |  | 2.27 (≈ 3.83 µM) | > 30 | 1 (≈ 1.69 µM) | 30 (≈ 50.7 µM)
COc1ccccc1-n1cc(C(c2c[nH]c3ccccc23)c2c[nH]c3ccccc23)nn1 | Active | Active |  |  |  |  |  | 
O=[N+]([O-])c1ccccc1-n1cc(C(c2c[nH]c3ccccc23)c2c[nH]c3ccccc23)nn1 | Active | Active |  |  |  |  |  | 
Cc1ccc(-n2cc(C(c3c[nH]c4ccc(Br)cc34)c3c[nH]c4ccc(Br)cc34)nn2)cc1 | Active | Active |  |  |  |  |  | 
c1ccc(-n2cc(C(c3c[nH]c4ccccc34)c3c[nH]c4ccccc34)nn2)cc1 | Active | Active |  |  |  |  |  | 
O=[N+]([O-])c1cccc(-n2cc(C(c3c[nH]c4ccc(Br)cc34)c3c[nH]c4ccc(Br)cc34)nn2)c1 | >87.18% | >87.18% | >70 |  | 6.25 (≈ 10.6 µM) | > 30 | 2.56 (≈ 4.32 µM) | > 30
CO[C@H]1/C=C/O[C@@]2(C)Oc3c(C)c(O)c4c(O)c(c(/C=N/N5CCN(C)CC5)c(O)c4c3C2=O)NC(=O)/C(C)=C\C=C\[C@H](C)[C@H](O)[C@@H](C)[C@@H](O)[C@@H](C)[C@H](OC(C)=O)[C@@H]1C [RIFAMPIN] |  |  |  |  | 0.02 (≈ 0.0243 µM) | 0.53 (≈ 0.644 µM) |  | 0.8 (≈ 0.972 µM)
O=[N+]([O-])c1ccc(-n2cc(C(c3c[nH]c4ccc(Br)cc34)c3c[nH]c4ccc(Br)cc34)nn2)cc1 | >87.18% | >87.18% |  |  | 14.8 (≈ 25 µM) | > 30 | 2.96 (≈ 5 µM) | > 30
COc1ccccc1-n1cc(C(c2c[nH]c3ccc(Br)cc23)c2c[nH]c3ccc(Br)cc23)nn1 | Active | Active |  |  |  |  |  | 
Brc1ccc2[nH]cc(C(c3cn(-c4ccccc4)nn3)c3c[nH]c4ccc(Br)cc34)c2c1 | >87.18% | >87.18% | >70 |  | 2.19 (≈ 4 µM) | 30 (≈ 54.8 µM) | 1.55 (≈ 2.83 µM) | 9.39 (≈ 17.2 µM)
